Measured values from ChEMBL document CHEMBL1141075, “4-Oxo-4,7-dihydrothieno[2,3-b]pyridines as non-nucleoside inhibitors of human cytomegalovirus and related herpesvirus polymerases” (J Med Chem, 2005).

Columns and labels:
[1] = target: T1, DNA polymerase catalytic subunit (Herpes simplex virus (type 1 / strain 17), UniProt P04293); assay: Inhibition of herpes simplex virus type 1 DNA polymerase (95 uL) activity in a solution containing […] HEPES (pH 7.5), incubation for 12 minutes at 26 degrees C; design: species or system Human alphaherpesvirus 1
T1 sequence (P04293 whole entry): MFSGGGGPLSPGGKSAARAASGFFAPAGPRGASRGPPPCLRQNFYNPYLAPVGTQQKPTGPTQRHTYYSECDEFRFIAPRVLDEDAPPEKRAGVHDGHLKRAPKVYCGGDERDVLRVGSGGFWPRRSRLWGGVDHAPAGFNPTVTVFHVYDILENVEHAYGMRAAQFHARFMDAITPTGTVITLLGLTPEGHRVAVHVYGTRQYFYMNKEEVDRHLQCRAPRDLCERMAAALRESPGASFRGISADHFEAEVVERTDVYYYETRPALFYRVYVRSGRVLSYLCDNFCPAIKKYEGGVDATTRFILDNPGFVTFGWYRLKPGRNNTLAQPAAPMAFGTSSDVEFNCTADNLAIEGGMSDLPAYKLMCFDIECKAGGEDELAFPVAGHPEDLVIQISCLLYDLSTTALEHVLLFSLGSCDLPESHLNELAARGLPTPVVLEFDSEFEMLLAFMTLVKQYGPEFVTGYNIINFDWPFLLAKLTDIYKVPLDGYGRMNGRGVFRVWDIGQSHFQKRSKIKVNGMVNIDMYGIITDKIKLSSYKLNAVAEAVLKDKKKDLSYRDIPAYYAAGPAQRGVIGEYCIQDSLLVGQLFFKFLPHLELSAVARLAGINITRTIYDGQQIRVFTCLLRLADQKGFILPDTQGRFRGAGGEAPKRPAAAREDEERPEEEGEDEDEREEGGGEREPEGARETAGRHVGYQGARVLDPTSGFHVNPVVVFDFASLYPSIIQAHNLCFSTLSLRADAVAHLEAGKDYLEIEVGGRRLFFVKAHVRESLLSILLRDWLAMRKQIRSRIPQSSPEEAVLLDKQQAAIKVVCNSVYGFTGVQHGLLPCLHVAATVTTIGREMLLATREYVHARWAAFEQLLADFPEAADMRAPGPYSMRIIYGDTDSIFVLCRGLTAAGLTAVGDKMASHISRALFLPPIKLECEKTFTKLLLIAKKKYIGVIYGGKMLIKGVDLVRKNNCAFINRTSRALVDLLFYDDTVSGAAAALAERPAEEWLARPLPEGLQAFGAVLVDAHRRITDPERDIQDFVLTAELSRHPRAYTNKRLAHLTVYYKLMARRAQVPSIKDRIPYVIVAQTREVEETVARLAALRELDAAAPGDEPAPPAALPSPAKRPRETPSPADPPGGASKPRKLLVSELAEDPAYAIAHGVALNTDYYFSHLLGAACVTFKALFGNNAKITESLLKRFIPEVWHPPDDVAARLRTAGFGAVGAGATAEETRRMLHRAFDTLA

[2] = target: T2, DNA polymerase catalytic subunit (Human cytomegalovirus (strain AD169) (HHV-5) (Human herpesvirus 5), UniProt P08546); assay: Inhibition of human cytomegalovirus DNA polymerase (95 uL) activity in a solution containing […] HEPES (pH 7.5), incubation for 12 minutes at 26 degrees C; design: species or system Human betaherpesvirus 5
T2 sequence (P08546 whole entry): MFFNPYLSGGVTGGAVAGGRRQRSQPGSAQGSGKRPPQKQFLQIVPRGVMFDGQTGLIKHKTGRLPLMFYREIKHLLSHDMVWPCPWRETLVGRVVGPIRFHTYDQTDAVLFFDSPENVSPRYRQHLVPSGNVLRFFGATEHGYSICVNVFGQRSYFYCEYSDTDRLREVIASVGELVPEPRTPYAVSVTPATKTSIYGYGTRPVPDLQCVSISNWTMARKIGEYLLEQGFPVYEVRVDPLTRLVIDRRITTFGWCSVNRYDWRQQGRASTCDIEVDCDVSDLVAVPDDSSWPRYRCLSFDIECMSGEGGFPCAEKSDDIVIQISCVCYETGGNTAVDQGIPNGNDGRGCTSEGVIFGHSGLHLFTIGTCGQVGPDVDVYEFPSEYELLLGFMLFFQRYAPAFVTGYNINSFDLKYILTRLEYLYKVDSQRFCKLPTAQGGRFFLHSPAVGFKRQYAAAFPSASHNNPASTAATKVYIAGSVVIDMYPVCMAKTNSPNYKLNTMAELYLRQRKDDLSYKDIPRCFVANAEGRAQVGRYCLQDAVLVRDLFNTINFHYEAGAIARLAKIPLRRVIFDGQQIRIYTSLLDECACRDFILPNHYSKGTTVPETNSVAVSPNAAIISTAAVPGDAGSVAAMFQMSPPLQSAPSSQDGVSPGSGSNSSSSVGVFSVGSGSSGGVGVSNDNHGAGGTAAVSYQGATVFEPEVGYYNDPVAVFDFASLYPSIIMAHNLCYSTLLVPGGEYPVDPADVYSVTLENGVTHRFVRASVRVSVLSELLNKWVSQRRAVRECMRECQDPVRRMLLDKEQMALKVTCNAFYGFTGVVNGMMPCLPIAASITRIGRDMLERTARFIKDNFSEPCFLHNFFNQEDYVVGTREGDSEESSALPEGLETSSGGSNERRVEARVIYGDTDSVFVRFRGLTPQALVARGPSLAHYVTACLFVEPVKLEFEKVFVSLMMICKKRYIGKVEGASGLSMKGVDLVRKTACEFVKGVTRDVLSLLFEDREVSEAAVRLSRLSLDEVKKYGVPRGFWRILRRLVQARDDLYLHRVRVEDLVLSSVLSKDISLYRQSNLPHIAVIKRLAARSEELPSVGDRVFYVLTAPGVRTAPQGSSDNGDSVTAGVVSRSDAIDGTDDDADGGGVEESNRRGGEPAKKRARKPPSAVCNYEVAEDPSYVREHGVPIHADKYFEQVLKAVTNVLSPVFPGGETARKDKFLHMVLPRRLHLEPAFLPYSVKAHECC

[3] = test system: Vero; assay: Antiviral activity against herpes simplex virus type 2 (V826A) plaque forming unit grown on Human foreskin fibroblast cells upon incubation for 1 hour at 37 degrees C with compound dissolved in DMSO; assay type: functional, cell-based; conditions: Chlorocebus sabaeus
Procedure, shortened: (§1)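 Plaque reduction: about 50 PFU added per well of a 24-well dish of the appropriate cells, 1 h at 37 °C, then the inoculum was replaced by drug-containing DMEM with 10% FBS and 0.8% carboxymethyl cellulose. DMSO stocks were 200-fold. Plates were held at 37 °C until plaques formed. Plaques were counted microscopically or after crystal violet stain. Percent inhibition was taken against the uninhibited control, with IC50 by linear regression.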

[4] = test system: Vero; assay: Antiviral activity against herpes simplex virus type 1 KOS (PFAr2) plaque forming unit grown on Human foreskin fibroblast cells upon incubation for 1 hour at 37 degrees C with compound dissolved in DMSO; assay type: functional, cell-based; conditions: Chlorocebus sabaeus; procedure, shortened: as §1
[5] = test system: Vero; assay: Antiviral activity against herpes simplex virus type 1 Patton(BWr) plaque forming unit grown on Human foreskin fibroblast cells upon incubation for 1 hour at 37 degrees C with compound dissolved in DMSO; assay type: functional, cell-based; conditions: Chlorocebus sabaeus; procedure, shortened: as §1

| SMILES | IC50 [1] | IC50 [2] | IC50 [3] | IC50 [4] | IC50 [5] |
| --- | --- | --- | --- | --- | --- |
| Cn1cc(C(=O)NCc2ccc(Cl)cc2)c(=O)c2cc(CN3CCOCC3)ccc21 | 600 nM | 700 nM | – | – | – |
| O=C(NCc1ccc(Cl)cc1)c1cnc2ccc(CCCO)cc2c1O | 300 nM | 400 nM | – | – | – |
| Cn1cc(C(=O)NCc2ccc(Cl)cc2)c(=O)c2cc(CN3CCOCC3)sc21 | – | – | > 50000 nM | 2500 nM | 2500 nM |
